Drawing on ChEMBL document CHEMBL1142992, “Discovery of diaryl imidazolidin-2-one derivatives, a novel class of muscarinic M3 selective antagonists (Part 1)” (J Med Chem, 2007), this text covers Ki and inhibition for 32 compounds.

For one assay, the target named is T1, Muscarinic acetylcholine receptor M2 (Homo sapiens, UniProt P08172).
T1 sequence (P08172 whole entry): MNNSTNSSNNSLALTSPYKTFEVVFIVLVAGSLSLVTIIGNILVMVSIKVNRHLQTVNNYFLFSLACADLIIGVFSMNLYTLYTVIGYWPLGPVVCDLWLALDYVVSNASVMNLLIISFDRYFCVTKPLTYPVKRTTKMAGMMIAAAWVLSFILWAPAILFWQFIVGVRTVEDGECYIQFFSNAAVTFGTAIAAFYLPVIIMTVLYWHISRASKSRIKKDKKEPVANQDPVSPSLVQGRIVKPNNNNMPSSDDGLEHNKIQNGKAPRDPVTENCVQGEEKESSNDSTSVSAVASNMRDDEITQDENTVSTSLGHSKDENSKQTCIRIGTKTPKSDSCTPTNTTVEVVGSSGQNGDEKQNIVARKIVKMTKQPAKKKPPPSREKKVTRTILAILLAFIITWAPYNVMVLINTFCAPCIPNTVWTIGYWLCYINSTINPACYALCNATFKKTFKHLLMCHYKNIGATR
As to the kind of experiment: Displacement of [3H]N-methyl-scopolamine from human muscarinic M2 receptor expressed in CHO K1 cells. In kind it is cell-based. An outline of the steps: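 Membranes from CHO-K1 cells expressing human M2 receptor, homogenized and stored at -80 °C, resuspended in 50 mM Tris-HCl pH 7.4, 2.5 mM MgCl2, 1 mM EDTA. [3H]-N-methyl scopolamine 0.1-0.3 nM; nonspecific binding with cold N-methyl scopolamine. 10-point curves in duplicate, 60 min at room temperature, filtration through GF/B, scintillation counting.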
On the technique in general: Displacement assays read how much labelled ligand stays bound in the presence of the test substance.
For `Cc1cccc(CN2CCC(N3CC(c4ccccc4)(C4CCCCC4)NC3=O)CC2)c1` (configuration not stated), the inhibitory constant (Ki) – broadly, a dissociation constant, usually derived from enzyme kinetics or from competition with a known ligand – is listed as 166 nM (antagonist). On the same count and under the same terms, the value for `O=C1NC(c2ccccc2)(c2ccccc2)CN1C1CC2CCC(C1)N2Cc1ccccc1` (configuration not stated) was 65 nM (antagonist). Same read-out and setting: in the case of `CN1CCC(N2CC(c3ccccc3)(c3ccccc3)NC2=O)CC1` it was 2920 nM (antagonist); in that of `O=C1NC(c2ccccc2)(c2ccccc2)CN1C1CCN(Cc2cccs2)CC1`, 927 nM (antagonist). The same measure, in the same setting: in the case of `O=C1NC(c2ccccc2)(c2ccccc2)CN1C1CCN(Cc2ccc(Cl)cc2)CC1` it was 296 nM (antagonist); in that of `O=C1NC(c2ccccc2)(c2ccccc2)CN1C1CCN(Cc2cccc(O)c2)CC1`, 47.9 nM (antagonist). Take `O=C1NC(c2ccccc2)(c2ccccc2)CN1C1CCN(Cc2cccnc2)CC1`: the inhibition constant Ki is recorded as 302 nM (antagonist).

As to `O=C1NC(c2ccccc2)(c2ccccc2)CN1[C@H]1CCN(Cc2ccccc2)C1`, the Ki is 2270 nM (antagonist).

Turning to `O=C1NC(c2ccccc2)(C2CCCCC2)CN1C1CCN(Cc2cccc(Cl)c2)CC1` (configuration not stated), the Ki is recorded as 515 nM (antagonist). With `O=C1NC(c2ccccc2)(c2ccccc2)CN1[C@@H]1CCN(Cc2ccccc2)C1`, the inhibition constant Ki is 82.2 nM (antagonist). On the same count and under the same terms, in the case of `O=C1OC(c2ccccc2)(c2ccccc2)CN1C1CCN(Cc2ccccc2)CC1` it was 908 nM (antagonist); in that of `Nc1cccc(CN2CCC(N3CC(c4ccccc4)(c4ccccc4)NC3=O)CC2)c1`, 182 nM (antagonist); in that of `COc1ccc(CN2CCC(N3CC(c4ccccc4)(c4ccccc4)NC3=O)CC2)cc1`, 490 nM (antagonist).

With `CN1C(=O)N(C2CCN(Cc3ccccc3)CC2)CC1(c1ccccc1)c1ccccc1`, the Ki was 520 nM (antagonist). The same measure, in the same setting: in the case of `COc1cccc(CN2CCC(N3CC(c4ccccc4)(c4ccccc4)NC3=O)CC2)c1` it was 695 nM (antagonist); in that of `O=C1N(C2CCN(Cc3ccccc3)CC2)CC(c2ccccc2)N1Cc1ccccc1` (configuration not stated), 629 nM (antagonist); in that of `O=C1NC(Cc2ccccc2)(Cc2ccccc2)CN1C1CCN(Cc2ccccc2)CC1`, 2950 nM (antagonist). On the same count and under the same terms, in the case of `O=C1NC(c2ccccc2)(c2ccccc2)CN1C1CCN(CCOc2ccccc2)CC1` it was 328 nM (antagonist); in that of `O=C1NC(c2ccccc2)(c2ccccc2)CN1C1CCCN(Cc2ccccc2)CC1` (configuration not stated), 2 nM (antagonist); in that of `O=C1NC(c2ccccc2)(c2ccccc2)CN1C1CCN(Cc2cccc(F)c2)CC1`, 302 nM (antagonist). On the same count and under the same terms, the value for `O=C1NC(c2ccccc2)(c2ccccc2)CN1C1CCN(CCc2ccccc2)CC1` was 411 nM (antagonist).

The target in the next assay is T2, Muscarinic acetylcholine receptor M2 (Homo sapiens) (UniProt P08172).
T2 sequence (whole entry): T1 sequence (P08172 whole entry)
As to the kind of experiment: Displacement of [3H]N-methyl-scopolamine from human muscarinic M2 receptor expressed in CHO K1 cells at 10 uM. In kind it is cell-based.
In the case of `O=C1NC(c2ccccc2)(c2ccccc2)CN1C1CCCN(Cc2ccccc2)C1` (configuration not stated), the inhibition (as a rule, the change of the read-out against control, counted positive when it falls) was under 50%.

`N#Cc1cccc(CN2CCC(N3CC(c4ccccc4)(c4ccccc4)NC3=O)CC2)c1` came in with an inhibition of under 50%. The same measure, in the same setting: in the case of `O=C1NC(c2ccccc2)(c2ccccc2)CN1C1CCN(Cc2ccccc2Cl)CC1` it was under 50%; in that of `O=C1NC(c2ccccc2)(c2ccccc2)CN1C1CCN(Cc2c[nH]cn2)CC1`, under 50%; in that of `O=C1NC(c2ccccc2)(c2ccccc2)C(=O)N1C1CCN(Cc2ccccc2)CC1`, under 50%. In the case of `COc1ccc(C2(c3ccc(OC)cc3)CN(C3CCN(Cc4ccccc4)CC3)C(=O)N2)cc1`, the inhibition was under 50%. The same measure, in the same setting: in the case of `O=C1NC(c2ccccc2)(c2ccccc2)CN1C1CCN(Cc2cccc(C(F)(F)F)c2)CC1` it was under 50%; in that of `O=C1NC(c2ccccc2)(c2ccccc2)CN1C1CCN(CC2CCCCC2)CC1`, under 50%. As for `COc1ccccc1CN1CCC(N2CC(c3ccccc3)(c3ccccc3)NC2=O)CC1`, the inhibition was under 50%. In turn, `O=C1NC(c2ccccc2)(c2ccccc2)CN1C1CCN(c2ccccc2)CC1` yielded an inhibition of under 50%. Still for that read-out and setting: the value for `O=C1NC(c2ccccc2)(c2ccccc2)CN1C1CCN(Cc2cccc(OC(F)(F)F)c2)CC1` was under 50%.
